Results on 9 molecules are retold here after ChEMBL document CHEMBL1944524, “Synthesis and structure-activity relationship of 5-pyridazin-3-one phenoxypiperidines as potent, selective histamine H(3) receptor inverse agonists” (Bioorg Med Chem Lett, 2012).

A short description of data set [1]: Tmax in rat at 5 mg/kg, po. It is filed as ADME, organism-based. Also on record: dose 5 mg/kg, route oral. Particulars: in vivo. The method, boiled down:
(§1)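 Rat PK study, dosed 1 mg/kg iv plus 10 or 5 mg/kg po. iv vehicle 3% DMSO, 30% solutol, 67% phosphate buffered saline; oral vehicle 50% Tween 80, 40% propylene carbonate, 10% propylene glycol.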

Data set [2] is described as follows: Oral bioavailability in rat at 5 mg/kg. Type of data set: ADME, organism-based. Particulars: in vivo. Put shortly: as §1
Data set [3] addresses Histamine H3 receptor (Rattus norvegicus, UniProt Q9QYN8). Briefly: Displacement of [3H]N-alpha-methylhistamine from rat histamine H3 receptor expressed in CHO cells. It is filed as cell-based.
A short description of data set [4]: Ratio of drug level in brain to plasma in rat at 10 mg/kg, ip after 6 hrs. It is filed as ADME, organism-based. Further details: dose 10 mg/kg, route intraperitoneal. The note with it: read-out: BPR. Put shortly:
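Brain and plasma levels measured in rat 6 h after a 10 mg/kg ip dose; value is brain/plasma ratio.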

The nature of data set [5]: Inhibition of cytochrome P450. Type of data set: ADME. Put shortly: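 CYP inhibition assessed against 5 CYP isoforms; IC50 determined.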
A short description of data set [6]: Half life in rat at 1 mg/kg, iv. The note with it: in vivo. Further details: dose 1 mg/kg, route intravenous. It is filed as ADME, organism-based. Put shortly:
as §1

Data set [7] concerns the target Voltage-gated inwardly rectifying potassium channel KCNH2 (Homo sapiens, UniProt Q12809). The experiment in a line: Inhibition of human ERG by patch clamp assay.
Data set [8] in a line: Volume of distribution in rat at 1 mg/kg, iv. Particulars: in vivo. Further details: dose 1 mg/kg, route intravenous. It is filed as ADME, organism-based. Put shortly: as §1
A short description of data set [9]: Cmax in rat at 5 mg/kg, po. Type of data set: ADME, organism-based. Further details: dose 5 mg/kg, route oral. The note with it: in vivo. Put shortly:
as §1

Data set [10] can be described thus: Clearance in rat at 1 mg/kg, iv. It is filed as ADME, organism-based. Also on record: dose 1 mg/kg, route intravenous. Particulars: in vivo. The method, boiled down: as §1
Data set [11] can be described thus: AUC in rat at 5 mg/kg, po. Particulars: plasma. Type of data set: ADME, organism-based. Also on record: dose 5 mg/kg, route oral. Put shortly: as §1
The target in data set [12] is Histamine H3 receptor (Homo sapiens, UniProt Q9Y5N1). The experiment in a line: Displacement of [3H]N-alpha-methylhistamine from human histamine H3 receptor expressed in CHO cells. It is filed as cell-based.
The nature of data set [13]: Oral bioavailability in rat. It is filed as ADME, organism-based. The note with it: in vivo. Put shortly: as §1
Data set [14] in a line: Half life in human liver microsomes. It is filed as ADME, Microsome. The method, boiled down:
(§2)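 Stability in liver microsomes from rat, dog or human; half-life (min) determined.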

The nature of data set [15]: Half life in dog liver microsomes. It is filed as ADME, Canis lupus familiaris, Microsome. Put shortly: as §2
The test system of data set [16] is Rattus norvegicus. Briefly: AUC in po dosed rat assessed as 5-[4-(1-cyclobutyl-piperidin-4-yloxy)-phenyl]-6-methyl-2H-pyridazin-3-one level. Type of data set: ADME, organism-based, Plasma. Particulars: in vivo.
A short description of data set [17]: AUC in po dosed rat. Particulars: plasma. Type of data set: ADME, organism-based.
The nature of data set [18]: Half life in rat liver microsomes. It is filed as ADME, Microsome. Put shortly: as §2
The nature of data set [19]: Cmax in po dosed rat. Type of data set: ADME, organism-based. Further details: route oral. Particulars: in vivo.
Data set [20] relates to Rattus norvegicus. Briefly: Cmax in po dosed rat assessed as 5-[4-(1-cyclobutyl-piperidin-4-yloxy)-phenyl]-6-methyl-2H-pyridazin-3-one level. Type of data set: ADME, organism-based. Further details: route oral. Particulars: in vivo.
The target of data set [21] is Histamine H2 receptor (Homo sapiens) (UniProt P25021). Briefly: Inhibition of human histamine H2 receptor at 10 uM. The method, boiled down: (§3)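 Selectivity screen against human H1, H2 and H4 receptors; percent inhibition at 10 µM.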
The target of data set [22] is T1, Muscarinic acetylcholine receptor M2 (Homo sapiens, UniProt P08172).
T1 sequence (P08172 whole entry): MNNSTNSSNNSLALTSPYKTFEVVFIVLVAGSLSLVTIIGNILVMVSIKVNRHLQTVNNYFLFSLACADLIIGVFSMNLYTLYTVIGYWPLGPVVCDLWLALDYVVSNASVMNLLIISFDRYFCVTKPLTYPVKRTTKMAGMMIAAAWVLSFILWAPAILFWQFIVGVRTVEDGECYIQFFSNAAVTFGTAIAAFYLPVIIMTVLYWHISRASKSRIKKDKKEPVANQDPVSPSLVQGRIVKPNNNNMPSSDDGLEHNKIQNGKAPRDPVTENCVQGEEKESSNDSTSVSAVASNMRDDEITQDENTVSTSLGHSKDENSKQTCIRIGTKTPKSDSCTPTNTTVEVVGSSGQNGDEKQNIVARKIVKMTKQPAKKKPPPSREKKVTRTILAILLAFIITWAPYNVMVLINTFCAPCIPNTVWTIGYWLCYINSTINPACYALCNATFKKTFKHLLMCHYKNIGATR
The experiment in a line: Inhibition of muscarinic M2 receptor.

Data set [23] has as its target Histamine H4 receptor (Homo sapiens) (UniProt Q9H3N8). Briefly: Inhibition of human histamine H4 receptor at 10 uM. Put shortly: as §3
The target of data set [24] is Histamine H1 receptor (Homo sapiens) (UniProt P35367). The experiment in a line: Inhibition of human histamine H1 receptor at 10 uM. The method, boiled down: as §3
A short description of data set [25]: Cmax in rat at 10 mg/kg, po. Further details: dose 10 mg/kg, route oral. Particulars: in vivo. It is filed as ADME, organism-based. The method, boiled down: as §1
Data set [26] is described as follows: AUC in rat at 10 mg/kg, po. Type of data set: ADME, organism-based. Also on record: dose 10 mg/kg, route oral. The note with it: plasma. The method, boiled down: as §1
Data set [27] in a line: Tmax in rat at 10 mg/kg, po. It is filed as ADME, organism-based. Further details: dose 10 mg/kg, route oral. Particulars: in vivo. The method, boiled down:
as §1

Sequence of Histamine H3 receptor (Rattus norvegicus, UniProt Q9QYN8) (Q9QYN8 whole entry): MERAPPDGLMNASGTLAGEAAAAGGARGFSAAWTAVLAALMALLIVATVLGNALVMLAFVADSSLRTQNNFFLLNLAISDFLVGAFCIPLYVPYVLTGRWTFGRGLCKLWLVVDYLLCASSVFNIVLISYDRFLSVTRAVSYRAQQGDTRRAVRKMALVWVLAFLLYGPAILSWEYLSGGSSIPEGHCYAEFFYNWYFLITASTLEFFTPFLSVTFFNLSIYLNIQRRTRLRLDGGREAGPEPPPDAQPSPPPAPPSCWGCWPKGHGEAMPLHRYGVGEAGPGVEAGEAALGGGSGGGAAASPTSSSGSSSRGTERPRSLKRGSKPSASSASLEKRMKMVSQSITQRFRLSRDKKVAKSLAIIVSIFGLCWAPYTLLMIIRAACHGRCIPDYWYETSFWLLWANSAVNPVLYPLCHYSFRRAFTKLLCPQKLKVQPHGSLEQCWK
Sequence of Histamine H3 receptor (Homo sapiens, UniProt Q9Y5N1) (Q9Y5N1 whole entry): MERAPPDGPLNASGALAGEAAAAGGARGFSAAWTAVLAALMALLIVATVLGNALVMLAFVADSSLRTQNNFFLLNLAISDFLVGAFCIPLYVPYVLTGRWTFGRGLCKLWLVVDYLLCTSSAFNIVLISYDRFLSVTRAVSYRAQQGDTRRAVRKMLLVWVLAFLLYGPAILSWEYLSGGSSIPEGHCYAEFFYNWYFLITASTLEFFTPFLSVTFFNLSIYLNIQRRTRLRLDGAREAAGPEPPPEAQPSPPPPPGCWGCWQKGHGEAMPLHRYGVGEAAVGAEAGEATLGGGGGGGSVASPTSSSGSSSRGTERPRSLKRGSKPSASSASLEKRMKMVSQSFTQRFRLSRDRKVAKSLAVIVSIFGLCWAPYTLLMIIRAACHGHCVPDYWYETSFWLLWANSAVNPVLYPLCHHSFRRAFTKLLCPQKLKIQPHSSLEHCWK
Sequence of Voltage-gated inwardly rectifying potassium channel KCNH2 (Q12809 whole entry): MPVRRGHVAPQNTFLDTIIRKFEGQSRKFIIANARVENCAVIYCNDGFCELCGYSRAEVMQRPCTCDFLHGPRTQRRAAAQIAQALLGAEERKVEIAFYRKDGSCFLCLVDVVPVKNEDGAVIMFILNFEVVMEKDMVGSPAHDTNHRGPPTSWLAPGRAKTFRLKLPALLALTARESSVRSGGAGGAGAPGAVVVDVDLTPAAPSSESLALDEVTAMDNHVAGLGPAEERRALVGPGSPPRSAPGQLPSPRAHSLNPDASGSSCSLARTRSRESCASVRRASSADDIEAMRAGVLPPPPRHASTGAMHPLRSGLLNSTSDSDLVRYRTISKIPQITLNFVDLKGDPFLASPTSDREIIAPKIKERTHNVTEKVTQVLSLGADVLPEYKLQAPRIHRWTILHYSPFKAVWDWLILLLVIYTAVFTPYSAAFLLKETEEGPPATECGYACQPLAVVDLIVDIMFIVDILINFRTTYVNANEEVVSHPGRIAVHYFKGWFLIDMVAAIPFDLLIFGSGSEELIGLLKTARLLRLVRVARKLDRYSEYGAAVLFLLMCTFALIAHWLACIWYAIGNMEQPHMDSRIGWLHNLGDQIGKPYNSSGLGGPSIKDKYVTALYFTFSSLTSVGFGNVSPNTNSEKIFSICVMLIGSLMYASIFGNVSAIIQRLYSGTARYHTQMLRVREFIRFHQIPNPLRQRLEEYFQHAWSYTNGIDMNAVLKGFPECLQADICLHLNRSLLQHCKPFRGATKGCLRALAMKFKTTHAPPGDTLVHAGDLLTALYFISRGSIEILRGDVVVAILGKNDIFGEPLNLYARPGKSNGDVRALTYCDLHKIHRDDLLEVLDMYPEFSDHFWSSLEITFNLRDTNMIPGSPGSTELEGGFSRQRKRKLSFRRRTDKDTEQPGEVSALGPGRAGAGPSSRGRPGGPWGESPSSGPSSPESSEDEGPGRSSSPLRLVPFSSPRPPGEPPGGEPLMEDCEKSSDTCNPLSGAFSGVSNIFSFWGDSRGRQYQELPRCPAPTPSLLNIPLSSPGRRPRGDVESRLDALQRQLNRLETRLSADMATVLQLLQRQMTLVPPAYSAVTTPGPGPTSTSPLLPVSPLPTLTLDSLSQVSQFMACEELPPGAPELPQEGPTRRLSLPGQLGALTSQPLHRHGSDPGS
Sequence of Histamine H1 receptor (Homo sapiens) (P35367 whole entry): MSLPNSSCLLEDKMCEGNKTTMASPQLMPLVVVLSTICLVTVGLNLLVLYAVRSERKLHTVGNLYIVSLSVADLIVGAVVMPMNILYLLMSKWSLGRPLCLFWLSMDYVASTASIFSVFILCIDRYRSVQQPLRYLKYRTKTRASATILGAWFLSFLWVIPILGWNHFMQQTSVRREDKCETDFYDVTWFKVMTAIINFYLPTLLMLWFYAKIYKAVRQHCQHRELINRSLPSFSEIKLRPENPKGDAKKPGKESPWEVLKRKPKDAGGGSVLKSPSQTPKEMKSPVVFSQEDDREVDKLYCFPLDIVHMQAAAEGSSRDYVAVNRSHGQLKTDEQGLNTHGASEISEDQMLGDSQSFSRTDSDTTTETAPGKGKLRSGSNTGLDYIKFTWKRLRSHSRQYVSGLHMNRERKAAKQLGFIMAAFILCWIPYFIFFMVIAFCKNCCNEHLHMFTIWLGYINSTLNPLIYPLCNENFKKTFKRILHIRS
Sequence of Histamine H2 receptor (Homo sapiens) (P25021 whole entry): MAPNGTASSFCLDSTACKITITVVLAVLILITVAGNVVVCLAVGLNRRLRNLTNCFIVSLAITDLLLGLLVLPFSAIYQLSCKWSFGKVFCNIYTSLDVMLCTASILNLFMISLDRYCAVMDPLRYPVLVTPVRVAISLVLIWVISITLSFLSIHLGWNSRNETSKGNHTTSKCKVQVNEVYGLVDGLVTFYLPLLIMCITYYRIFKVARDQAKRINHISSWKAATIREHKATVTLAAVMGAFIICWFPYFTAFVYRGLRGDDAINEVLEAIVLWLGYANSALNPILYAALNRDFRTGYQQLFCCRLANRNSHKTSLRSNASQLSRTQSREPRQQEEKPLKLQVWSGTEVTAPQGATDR
Sequence of Histamine H4 receptor (Homo sapiens) (Q9H3N8 whole entry): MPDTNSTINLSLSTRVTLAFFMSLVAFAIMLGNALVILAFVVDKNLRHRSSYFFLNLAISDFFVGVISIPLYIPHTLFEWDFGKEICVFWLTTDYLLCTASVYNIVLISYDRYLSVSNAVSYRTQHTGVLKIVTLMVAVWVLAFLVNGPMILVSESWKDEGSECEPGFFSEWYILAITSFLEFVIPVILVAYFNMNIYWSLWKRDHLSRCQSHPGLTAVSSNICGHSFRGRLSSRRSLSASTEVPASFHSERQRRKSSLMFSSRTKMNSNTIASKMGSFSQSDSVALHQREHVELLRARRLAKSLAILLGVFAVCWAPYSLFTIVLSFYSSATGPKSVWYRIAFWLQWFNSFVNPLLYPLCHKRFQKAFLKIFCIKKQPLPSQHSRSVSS

Regarding `Cc1cccnc1-n1nc(C)c(-c2ccc(OC3CCN(C4CCC4)CC3)cc2)cc1=O`, the Tmax in data set [1] was 2.3 h. For the same molecule, in data set [2], the bioavailability came out at 23%. Further, the Ki on Histamine H3 receptor [3] came to 17 nM; at Histamine H3 receptor [12] it was 6 nM. In addition, the Kp at 6 h in data set [4] was determined as 1. In addition, the IC50 in data set [5] and in data set [7] was more than 30000 nM each time. Moreover, in [6], the half-life was 1.1 h. The Vd in data set [8] was determined as 1.1 L/kg. This molecule also showed a Cmax in data set [9] of 505 ng/mL. Moreover, in data set [10], the clearance amounted to 11 mL/min/kg. For the same molecule, in data set [11], the AUC is 1860 ng·h/mL.
With `Cc1cccc(-n2nc(C)c(-c3ccc(OC4CCN(C5CCC5)CC4)cc3)cc2=O)n1`, in [1], the Tmax was 2 h. Moreover, the bioavailability in data set [2] was 20%. Moreover, the values for the inhibitory constant (Ki) at Histamine H3 receptor [3] and on Histamine H3 receptor [12] were 10 nM and 4 nM, respectively. For the same molecule, the Kp at 6 h in data set [4] came to 1.6. Also, the IC50 in data set [5] and in [7] was more than 30000 nM in each case. Moreover, the half-life in data set [6] was 1.1 h. Besides, the Vd in data set [8] turned out to be 1.7 L/kg. For the same molecule, the peak concentration (Cmax) in data set [9] was 332 ng/mL. The clearance in [10] turned out to be 16 mL/min/kg. Moreover, the AUC in data set [11] was 1270 ng·h/mL.
`O=c1cc(-c2ccc(OC3CCN(C4CCC4)CC3)cc2)cn[nH]1`: the Ki on Histamine H3 receptor [3] and on Histamine H3 receptor [12] was 2 nM in each case. In data set [13], this molecule gave a bioavailability of 21%. This molecule also had an IC50 in data set [7] of 2000 nM.
Take `O=c1cc(-c2ccc(OC3CCN(C4CCC4)CC3)nc2)cn[nH]1`: the Ki at Histamine H3 receptor [3] was determined as 20 nM; at Histamine H3 receptor [12], 14 nM.
For the molecule `Cc1nn(C)c(=O)cc1-c1ccc(OC2CCN(C3CCC3)CC2)cc1`, the results for the Ki on Histamine H3 receptor [3] and on Histamine H3 receptor [12] were 8 nM and 4 nM, respectively. The half-life in [14], in [15] and in data set [18] was more than 0.667 h throughout. Besides, the AUC in the data set on Rattus norvegicus [16] turned out to be 320 ng·h/mL; in [17] it was 337 ng·h/mL. For the same molecule, the IC50 in data set [5] is more than 30000 nM. In data set [13], the bioavailability was found to be 19%. The Cmax in [19] turned out to be 107 ng/mL; with Rattus norvegicus [20] it was 68 ng/mL.
For `Cc1nn(-c2ccsc2)c(=O)cc1-c1ccc(OC2CCN(C3CCC3)CC2)cc1`, the Ki on Histamine H3 receptor [3] amounted to 8 nM; on Histamine H3 receptor [12], 3 nM.
Turning to `Cc1nn(-c2ccccn2)c(=O)cc1-c1ccc(OC2CCN(C3CCC3)CC2)cc1`, in data set [1], the Tmax is 3.2 h. For the same molecule, the bioavailability in data set [2] is 22%. Also, the Ki at Histamine H3 receptor [3] stood at 9 nM; on Histamine H3 receptor [12] it was 3 nM. Further, in [4], the Kp at 6 h came out at 1.6. The half-life was more than 0.667 h in data set [14], more than 0.667 h in data set [15], more than 0.667 h in data set [18] and 1.3 h in data set [6]. For the same molecule, the inhibition in [21], in data set [23] and in data set [24] was less than 30% each time. In addition, the figures for the IC50 in data set [5] and in data set [22] were more than 30000 nM and 340 nM, respectively. Besides, the Vd in data set [8] is 1.4 L/kg. This molecule also displayed a Cmax in data set [9] of 287 ng/mL. The clearance in data set [10] stood at 13 mL/min/kg. Further, the AUC in data set [11] came to 1500 ng·h/mL.
`CC1=NNC(=O)CC1c1ccc(OC2CCN(C3CCC3)CC2)cc1` (centres undefined): the Ki at Histamine H3 receptor [3] was 13 nM; on Histamine H3 receptor [12], 15 nM. Besides, the half-life in [14], in [15] and in data set [18] was more than 0.667 h in each case. In addition, the AUC turned out to be 152 ng·h/mL with Rattus norvegicus [16] and 370 ng·h/mL in data set [17]. In data set [5], this molecule returned an IC50 of more than 30000 nM. Besides, in [13], the bioavailability was 6%. Besides, the Cmax is 73 ng/mL in data set [19] and 34 ng/mL in the data set with Rattus norvegicus [20].
`C[C@@H]1CCCN1CCCOc1ccc(-c2cn[nH]c(=O)c2)cc1`: the Ki on Histamine H3 receptor [3] is 8.5 nM; at Histamine H3 receptor [12] it was 2.8 nM. For the same molecule, the Kp at 6 h in [4] stood at 1.8. Also, the Cmax in [25] amounted to 446 ng/mL. In addition, the AUC in data set [26] worked out at 4210 ng·h/mL. Also, the Tmax in [27] worked out at 2 h. This molecule displayed a volume of distribution (Vd) in data set [8] of 0.8 L/kg.
